# Assay results from PMC12866962 (Cell host & microbe, 2026).
# What was measured:
# [1] = test system: ThsA from Escherichia coli; settings: homologous ThsA from Escherichia coli; cited from earlier work
# [2] = test system: BaY2 Thoeris system (type II); assay: Thoeris protection in liquid media; assay type: cell-based; settings: for Inhibition of BaY2 Thoeris (phage-induced host population lysis), in words: B. subtilis expressing BaY2 Thoeris, phage SPO1, liquid culture
# [3] = test system: BaY2 Thoeris system (type II); assay: Phage reproduction of SPO1; assay type: cell-based; settings: PFUs 15 hours post-infection; 1 mM of compound 1, 333 µM of IP6C, 1 mM of compound 5
# How it was run: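 B. subtilis overnight culture diluted 1:100 in LB; 180 µL added to wells with 2 µL compound stock (DMSO or water). Preincubated 30 min at 30 °C, then ~10,000 PFU SPO1 added; grown at 30 °C, 208 rpm, OD600 every 30 min. After 15 h, cleared supernatant (16,000 g, 10 min) titred by 5 µL drops of 1:10 dilutions on undefended B. subtilis soft-agar lawns.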
# [4] = test system: E. faecalis DS16 Thoeris system cloned into E. faecalis OG1RF; assay: Phage reproduction of NPV1 on E. faecalis OG1RF:Thoeris; assay type: cell-based, Enterococcus faecalis; settings: PFUs 15 hours post-infection; 10 mM of IP6C, 8.2 mM of nicotinamide
# How it was run: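 Overnight E. faecalis was diluted 1:1000 into THB + 10 mM MgSO4 and added to compound-containing wells. After 1 h at 37 °C, ~1,000 PFUs NPV1 were added, with OD600 read every 30 min. At 15 h, culture was spun at 16,000 g for 10 min. Supernatant PFUs were titred by small-drop plaque assay on defenceless E. faecalis and compared with input PFUs. Mean ± SEM, three biological replicates.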
# [5] = Quantification of IP6C in polymicrobial model culture; assay type: physicochemical; settings: after 24 hours in polymicrobial co-culture with phage, LC-MS/MS
# How it was run: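 In the three phage-plus-compound polymicrobial cultures, 1 µL was sampled at start and at 24 h and quenched in 1 mL 90% acetonitrile. Analysis used a HILIC column with 20 mM ammonium acetate pH 9.2 containing medronic acid versus acetonitrile, gradient at 0.4 mL/min. MRM monitored 162.1→117 (quantifier) and 162.1→78.1 (qualifier), quantified against a pure-standard calibration curve.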
# [6] = test system: Thoeris system in the P. aeruginosa MRSN11538 clinical isolate; assay: Phage reproduction of Lit1 on P. aeruginosa MRSN11538; assay type: cell-based, Pseudomonas aeruginosa; settings: PFUs 20 hours post-infection; 1 mM of IP6C, 8.2 mM of nicotinamide
# [7] = test system: ThsB (BaY2ThsB or ArThsB); assay: Thermal shift assay; assay type: binding; settings: 5 µM protein, 1 mM compound, in the presence of NAD+
# How it was run: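 BaY2ThsB or ArThsB was mixed with test compound or buffer in 10 mM HEPES pH 7.5, 150 mM NaCl, 5 mM MgCl2 with NAD+.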
# [8] = test system: P. aeruginosa PAO1:Thoeris; assay: Preliminary phage therapy model in mice infected with PAO1:Thoeris; assay type: in vivo, BALB/c mice; settings: PAO1:Thoeris i.p. infection, IP6C only
# [9] = test system: Thoeris system in the P. aeruginosa MRSN11538 clinical isolate; assay type: cell-based; settings: Pseudomonas aeruginosa, read-out: IC50 (sensitization of P. aeruginosa MRSN11538 WT to Lit1)
# How it was run: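 Liquid lysis assay. Host overnight culture diluted 1:100 into LB + 10 mM MgSO4; 180 µL added per well over 2 µL test compound stock (DMSO or water); 30 min at 37 °C before ~10,000 PFU Lit1. OD600 recorded every 30 min at 37 °C. Thoeris strength derived from integrated area under the lysis curve, normalized to no-compound and no-defense controls.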
# [10] = test system: E. faecalis DS16 Thoeris system cloned into E. faecalis OG1RF; assay: Thoeris protection in liquid media, E. faecalis OG1RF:Thoeris + NPV1; assay type: cell-based; settings: Enterococcus faecalis, read-out: IC50 (inhibition of type II Thoeris in E. faecalis OG1RF:Thoeris)
# [11] = test system: Staphylococcus aureus USA300; assay: Polymicrobial model culture, S. aureus CFUs; assay type: cell-based; settings: 300 µM IP6C, 8.5 hours
# [12] = target: T1, BaY2ThsB (Bacillus amyloliquefaciens, UniProt I2C644); assay type: cell-based; settings: for His-ADPR production by ThsB: 500 µM of compound, SPO1-infected B. subtilis Pspank-BaY2ThsB, LC-HRMS
# [13] = Toxicity test of compounds in mice; assay type: in vivo
# [14] = test system: Streptococcus sanguinis SK36; assay: Polymicrobial model culture, S. sanguinis CFUs; assay type: cell-based; settings: 300 µM IP6C, 8.5 hours
# How it was run: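 S. aureus USA300, S. sanguinis SK36 and P. aeruginosa PAO1:Thoeris II overnights were mixed 1:1:1, then diluted 1:100 into TSB + 0.5% yeast extract + 10 mM MgSO4. Wells received DMSO or test compound, plus Lit1 (MOI 0.0001) or LB. Incubation was 8.5 h at 37 °C, 5% CO2. CFUs were counted before and after by PBS serial dilution on Streptococcus Selective Agar at 37 °C, 5% CO2. Three replicates.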
# [15] = test system: human cell lines (hTERT RPE-1, HDFn); assay: Human cell viability assay; assay type: cell-based; settings: 72 hours, Cell Titer Glo 2.0
# How it was run: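 hTERT RPE-1 and neonatal dermal fibroblasts were kept in DMEM with 10% FBS, penicillin/streptomycin, 37 °C, 5% CO2, and tested mycoplasma-negative. Cells were seeded at 2,000/well. After 24 h, medium was replaced with 0.1% DMSO vehicle or test compound (stock 1 M in DMSO), six replicate wells per dose. Luminescence was read after 72 h and expressed as percent viability relative to vehicle.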
# [16] = test system: P. aeruginosa MRSN11538 Thoeris system cloned into P. aeruginosa PAO1; assay: Phage reproduction of Lit1 on P. aeruginosa PAO1:Thoeris II; assay type: cell-based, Pseudomonas aeruginosa; settings: PFUs 15 hours post-infection; 1 mM of IP6C, 8.2 mM of nicotinamide
# How it was run: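 Overnight P. aeruginosa diluted 1:100 into LB + 10 mM MgSO4. 180 µL went into wells holding 2 µL test compound stock in DMSO or water. After 30 min at 37 °C, ~10,000 PFU Lit1 was added and OD600 read every 30 min at 37 °C. At 15 h, supernatant (16,000 g, 10 min) was titred by drop plaque assay on undefended P. aeruginosa.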
# [17] = target: T2, BaY2ThsA^Macro (Bacillus amyloliquefaciens, UniProt I2C645); assay: IP6C-ADPR and His-ADPR pull-down with BaY2ThsA^Macro; assay type: binding, Bacillus amyloliquefaciens Y2
# [18] = test system: P. aeruginosa MRSN11538 Thoeris system cloned into P. aeruginosa PAO1; assay: Thoeris protection in liquid media, P. aeruginosa PAO1:Thoeris + Lit1; assay type: cell-based; settings: Pseudomonas aeruginosa, PAO1, read-out: IC50 (inhibition of type II Thoeris in P. aeruginosa PAO1:Thoeris)
# [19] = target: T2, BaY2ThsA^Macro; assay: Saturation transfer difference; assay type: binding, Bacillus amyloliquefaciens Y2; settings: 10 µM BaY2ThsA^Macro, 1 mM IP6C-ADPR, competed with 1 mM ADPR
# [20] = target: T1, BaY2ThsB; assay: IP6C-ADPR pull-down with BaY2ThsB; assay type: binding, Bacillus amyloliquefaciens Y2; settings: protein purified from E. coli cells grown with 1.25 mM IP6C
# How it was run: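 E. coli TOP10 co-expressing DelTM-ThsA-TwinStrep and ThsB-His12 from one pBAD operon was induced at OD600 0.6 with 0.2% L-arabinose, with or without test compound, then grown overnight at 16 °C. ThsB was captured on His-tag magnetic beads, heat-denatured 5 min at 98 °C and centrifuged. Supernatant was analysed by LC-MS (extracted ion chromatogram of conjugate).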
# [21] = test system: EcThsA^Macro; assay: ITC experiment; assay type: binding, Escherichia coli
# T2 sequence (I2C645 83-297): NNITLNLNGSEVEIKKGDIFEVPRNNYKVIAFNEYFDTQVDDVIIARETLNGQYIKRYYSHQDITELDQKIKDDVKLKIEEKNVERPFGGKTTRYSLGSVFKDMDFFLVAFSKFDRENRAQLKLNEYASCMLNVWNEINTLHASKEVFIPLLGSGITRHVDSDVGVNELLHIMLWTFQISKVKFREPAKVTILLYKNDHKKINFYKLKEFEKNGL
# T1 sequence (I2C644 whole entry): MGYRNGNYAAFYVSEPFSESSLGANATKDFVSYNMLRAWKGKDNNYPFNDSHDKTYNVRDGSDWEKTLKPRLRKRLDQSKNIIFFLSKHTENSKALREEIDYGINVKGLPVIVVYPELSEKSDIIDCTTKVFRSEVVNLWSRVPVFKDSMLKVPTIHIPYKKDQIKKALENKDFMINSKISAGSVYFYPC
structure (smiles),measurement,setting,value
Nc1ncnc2c1ncn2[C@@H]1O[C@H](COP(=O)(O)OP(=O)(O)OC[C@H]2OC(O)[C@H](O)[C@@H]2O)[C@@H](O)[C@H]1O (some centres unmarked) [ADPR],Kd,[1],4.6 ± 0.5 µM
"c1ccn2ccnc2c1 [Compound 26, imidazo[1,2-a]pyridine]","Inhibition of BaY2 Thoeris (phage-induced host population lysis), in words",[2],weak potency
"NC(=O)c1ccc2nccn2c1 [IP6C, imidazo[1,2-a]pyridine-6-carboxamide]",Phage reproduction of SPO1 on B. subtilis expressing BaY2 Thoeris,[3],promoted the reproduction of SPO1
same,Phage proliferation of NPV1 on E. faecalis OG1RF:Thoeris,[4],fully rescued phage proliferation
same,Temporal stability: IP6C levels in co-culture,[5],no measurable decrease
same,Phage propagation of Lit1 on P. aeruginosa MRSN11538 WT,[6],allowed Lit1 phages to successfully propagate
same,Binding to ThsB (melting temperature shift),[7],no significant binding
same,Survival of mice treated with compound only (no phage),[8],all mice died within one day
same,IC50,[9],116 µM
same,IC50,[10],8200 µM
same,S. aureus CFUs in polymicrobial mixture,[11],unaffected
same,Intracellular NAD+ level,"[12]; 500 µM of IP6C, after SPO1 infection",unchanged
same,His-ADPR production by ThsB,[12],abolished His-ADPR production
same,Toxicity to mice,"[13]; i.p., 50 μL of 20 mg/mL, observed 7 days",not toxic
same,Food intake and body weight of mice,[13]; mice treated with IP6C,initially eat less and lose weight
same,S. sanguinis CFUs in polymicrobial mixture,[14],unaffected
same,Toxicity to human cell lines,[15],not toxic
same,IC50,"[2]; Bacillus amyloliquefaciens, read-out: IC50 (inhibition of BaY2 Thoeris)",10 µM
same,Phage propagation of Lit1 on P. aeruginosa PAO1:Thoeris II,[16],allowed P. aeruginosa phages to propagate
same,Amount of His-ADPR bound to BaY2ThsA^Macro,[17]; E. coli co-expressing BaY2ThsA^Macro and BaY2ThsB grown with 1.25 mM IP6C,dramatically decreased
same,IC50,[18],19 µM
NC(=O)c1ccc2n(cc[n+]2[C@@H]2O[C@H](COP(=O)(O)OP(=O)(O)OC[C@H]3O[C@@H](n4cnc5c(N)ncnc54)[C@H](O)[C@@H]3O)[C@@H](O)[C@H]2O)c1 [IP6C-ADPR],Binding to BaY2ThsA^Macro by STD NMR,[19],binds poorly
same,Intracellular concentration of IP6C-ADPR,"[12]; IPTG-inducible BaY2ThsB expression system, cells grown with IP6C, approximated with IP6C-ADPR standard",around 700 nM
same,Co-purification of IP6C-ADPR with BaY2ThsB,[20],did not co-purify with BaY2ThsB
same,Binding to EcThsA^Macro by ITC,[21],did not reveal any interpretable binding
same,IP6C-ADPR detected in purified BaY2ThsA^Macro,[17]; protein co-expressed with BaY2ThsB in E. coli grown with 1.25 mM IP6C,no IP6C-ADPR was detected
"N[C@@H](Cc1c[nH]cn1)C(=O)O [histidine, reference compound]",Binding to ThsB (melting temperature shift),[7],no significant binding
NC(=O)c1cccnc1 [nicotinamide],Phage proliferation of NPV1 on E. faecalis OG1RF:Thoeris,[4],fully rescued phage proliferation
same,Phage propagation of Lit1 on P. aeruginosa MRSN11538 WT,[6],allowed Lit1 phages to successfully propagate
same,IC50,[9],838 µM
same,IC50,[10],1500 µM
same,His-ADPR production by ThsB,[12],inhibited His-ADPR production
same,"Inhibition of BaY2 Thoeris (phage-induced host population lysis), in words",[2]; listed as 9,fully inhibited the Thoeris defense
same,Phage propagation of Lit1 on P. aeruginosa PAO1:Thoeris II,[16],allowed P. aeruginosa phages to propagate
same,IC50,[18],185 µM
